Assay results from ChEMBL document CHEMBL2150980 (Eur J Med Chem, 2012).

What was measured:
[1] = target: T1, Alpha-1A adrenergic receptor (Cavia porcellus) (UniProt Q9WU25); assay: Inverse agonist activity at alpha1A adrenoceptor in guinea pig thoracic aorta assessed as inhibition of ca2+-induced IRT at 10 nM after 30 mins; type: functional, tissue-based
T1 sequence (whole entry): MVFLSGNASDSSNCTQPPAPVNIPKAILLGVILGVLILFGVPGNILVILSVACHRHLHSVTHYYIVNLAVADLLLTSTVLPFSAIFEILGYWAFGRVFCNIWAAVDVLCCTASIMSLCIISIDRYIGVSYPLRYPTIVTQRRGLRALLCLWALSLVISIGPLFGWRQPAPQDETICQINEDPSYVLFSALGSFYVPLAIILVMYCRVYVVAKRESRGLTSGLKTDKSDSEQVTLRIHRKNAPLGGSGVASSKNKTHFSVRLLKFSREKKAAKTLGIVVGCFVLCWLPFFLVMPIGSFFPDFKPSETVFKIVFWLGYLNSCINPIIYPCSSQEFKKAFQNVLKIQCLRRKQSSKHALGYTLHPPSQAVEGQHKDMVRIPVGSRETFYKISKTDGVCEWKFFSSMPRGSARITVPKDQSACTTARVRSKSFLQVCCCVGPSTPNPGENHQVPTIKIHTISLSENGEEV
Procedure, shortened: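 Tissue in Krebs equilibrated 1 h at 1 g, then given a single (−)-noradrenaline dose. Washed 1 h in Ca2+-free Krebs with 0.1 mM EDTA, with agonist reapplied until no contraction (internal Ca2+ stores depleted). Antagonist 10 nM for 30 min, then Ca2+ 1.8 mM added. Result is % decrease versus IRT without any agent; mean ± SE, 4–7 experiments.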

[2] = target: T2, Adrenergic receptor alpha-2 (Rattus norvegicus, UniProt P22086+P19328+P22909); assay: Antagonist activity at alpha2 adrenoceptor in Sprague-Dawley rat prostatic vas deferens assessed as suppression of clonidine-mediated inhibition of twitch response after 30 mins; type: functional, tissue-based
T2 sequence (P22086 whole entry): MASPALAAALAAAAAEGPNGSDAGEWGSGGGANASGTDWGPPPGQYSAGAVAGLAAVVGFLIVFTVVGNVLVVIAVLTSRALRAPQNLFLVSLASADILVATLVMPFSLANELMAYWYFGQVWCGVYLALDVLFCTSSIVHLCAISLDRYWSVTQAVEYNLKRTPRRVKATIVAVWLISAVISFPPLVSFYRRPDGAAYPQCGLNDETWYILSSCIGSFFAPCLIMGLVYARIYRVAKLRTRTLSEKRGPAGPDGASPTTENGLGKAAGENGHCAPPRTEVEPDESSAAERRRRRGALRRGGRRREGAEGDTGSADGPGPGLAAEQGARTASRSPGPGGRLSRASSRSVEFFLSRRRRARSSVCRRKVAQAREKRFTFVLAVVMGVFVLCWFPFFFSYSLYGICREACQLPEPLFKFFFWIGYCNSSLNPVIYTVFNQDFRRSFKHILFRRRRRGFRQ
T2 sequence (P19328 whole entry): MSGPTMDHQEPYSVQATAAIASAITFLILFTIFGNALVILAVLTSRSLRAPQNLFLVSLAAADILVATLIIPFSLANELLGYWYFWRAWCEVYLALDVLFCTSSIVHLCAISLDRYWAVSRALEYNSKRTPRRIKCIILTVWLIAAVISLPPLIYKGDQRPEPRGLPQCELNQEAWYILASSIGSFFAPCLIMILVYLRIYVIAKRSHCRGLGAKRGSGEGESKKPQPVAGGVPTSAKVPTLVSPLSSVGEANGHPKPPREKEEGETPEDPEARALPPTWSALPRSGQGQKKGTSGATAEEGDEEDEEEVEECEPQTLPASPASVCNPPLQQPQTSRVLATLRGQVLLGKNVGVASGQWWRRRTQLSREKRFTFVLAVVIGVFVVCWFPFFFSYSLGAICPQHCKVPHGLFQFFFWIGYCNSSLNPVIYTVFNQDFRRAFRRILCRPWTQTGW
T2 sequence (P22909 whole entry): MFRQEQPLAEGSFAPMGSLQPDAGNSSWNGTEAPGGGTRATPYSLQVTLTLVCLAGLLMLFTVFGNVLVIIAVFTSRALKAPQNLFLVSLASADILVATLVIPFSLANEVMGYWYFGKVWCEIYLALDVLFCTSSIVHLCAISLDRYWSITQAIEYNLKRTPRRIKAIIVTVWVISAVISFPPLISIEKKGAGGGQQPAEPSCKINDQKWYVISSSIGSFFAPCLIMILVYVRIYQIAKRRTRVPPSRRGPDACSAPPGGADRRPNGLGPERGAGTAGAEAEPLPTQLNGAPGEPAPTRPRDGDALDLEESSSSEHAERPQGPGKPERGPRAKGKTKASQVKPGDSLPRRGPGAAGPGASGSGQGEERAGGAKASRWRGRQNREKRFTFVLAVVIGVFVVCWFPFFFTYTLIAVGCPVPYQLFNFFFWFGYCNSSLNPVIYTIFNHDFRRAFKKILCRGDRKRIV
Procedure, shortened: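 Prostatic vas deferens segments (1.5–2 cm) in Krebs at 37 °C, field-stimulated at 0.1 Hz with 3 ms square pulses, 20–40 V. Equilibrated 1 h at 0.35 g resting tension.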

[3] = target: T3, Alpha-1B adrenergic receptor (Homo sapiens, UniProt P35368); assay: Displacement of [3H]prazosin from human cloned alpha1B adrenoceptor expressed in CHO cell membranes after 30 mins by liquid scintillation counter
T3 sequence (P35368 whole entry): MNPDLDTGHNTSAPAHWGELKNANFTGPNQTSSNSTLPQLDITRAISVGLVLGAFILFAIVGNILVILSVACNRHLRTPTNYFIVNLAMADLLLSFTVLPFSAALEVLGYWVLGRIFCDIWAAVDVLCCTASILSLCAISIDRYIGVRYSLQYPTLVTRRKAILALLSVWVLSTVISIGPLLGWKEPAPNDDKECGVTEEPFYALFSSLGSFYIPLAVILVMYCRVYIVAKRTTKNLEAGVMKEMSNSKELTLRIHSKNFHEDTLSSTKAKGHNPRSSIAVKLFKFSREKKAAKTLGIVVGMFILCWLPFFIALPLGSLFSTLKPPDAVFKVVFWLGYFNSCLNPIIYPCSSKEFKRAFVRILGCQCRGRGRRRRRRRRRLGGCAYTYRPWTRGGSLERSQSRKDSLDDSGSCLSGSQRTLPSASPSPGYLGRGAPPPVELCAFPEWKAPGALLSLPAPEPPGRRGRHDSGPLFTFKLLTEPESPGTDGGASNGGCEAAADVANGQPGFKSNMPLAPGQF

[4] = target: T4, 5-hydroxytryptamine receptor 1A (Rattus norvegicus, UniProt P19327); assay: Displacement of [3H]-8-OH-DPAT from 5-HT1A receptor in rat hippocampal membranes after 30 mins by liquid scintillation counting; type: cell membranes, Hippocampus, Membrane
T4 sequence (P19327 whole entry): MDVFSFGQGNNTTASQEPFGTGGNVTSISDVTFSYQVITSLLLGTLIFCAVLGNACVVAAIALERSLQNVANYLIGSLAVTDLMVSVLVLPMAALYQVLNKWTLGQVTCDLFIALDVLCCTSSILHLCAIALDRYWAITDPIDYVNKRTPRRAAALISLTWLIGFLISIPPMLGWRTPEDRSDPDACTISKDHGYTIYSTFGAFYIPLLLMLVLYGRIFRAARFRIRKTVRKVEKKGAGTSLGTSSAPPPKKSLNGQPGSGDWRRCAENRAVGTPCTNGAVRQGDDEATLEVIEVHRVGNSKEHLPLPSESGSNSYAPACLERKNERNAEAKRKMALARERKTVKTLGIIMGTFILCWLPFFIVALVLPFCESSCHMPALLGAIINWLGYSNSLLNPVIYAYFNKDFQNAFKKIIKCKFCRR
Procedure, shortened: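 Crude rat hippocampal membranes in Tris-HCl 50 mM, pH 7.7, with pargyline and 4 mM CaCl2. […] Stopped by GF/B filtration, then scintillation counting. Ki from IC50 via Cheng–Prusoff; ≥3 experiments in triplicate.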

[5] = target: T5, Alpha-1A adrenergic receptor (Homo sapiens, UniProt P35348); assay: Displacement of [3H]prazosin from human cloned alpha1A adrenoceptor expressed in CHO cell membranes after 30 mins by liquid scintillation counter
T5 sequence (P35348 whole entry): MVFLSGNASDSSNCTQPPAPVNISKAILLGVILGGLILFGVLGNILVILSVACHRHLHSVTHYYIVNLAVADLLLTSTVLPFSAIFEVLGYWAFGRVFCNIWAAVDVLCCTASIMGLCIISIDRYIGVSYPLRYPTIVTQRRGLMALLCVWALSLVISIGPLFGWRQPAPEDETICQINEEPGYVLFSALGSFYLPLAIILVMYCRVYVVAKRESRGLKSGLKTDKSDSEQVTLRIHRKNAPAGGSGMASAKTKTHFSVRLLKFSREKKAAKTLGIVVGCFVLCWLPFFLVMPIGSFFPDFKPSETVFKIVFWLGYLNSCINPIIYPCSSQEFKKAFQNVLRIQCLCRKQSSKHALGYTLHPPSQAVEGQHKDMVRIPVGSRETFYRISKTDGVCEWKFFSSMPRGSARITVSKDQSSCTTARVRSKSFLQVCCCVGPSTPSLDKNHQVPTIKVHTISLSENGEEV
Procedure, shortened: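 Membranes incubated 30 min at 25 °C with 0.5 nM [3H]-prazosin ± compound (0.3–1000 nM) in 50 mM buffer, pH 7.7, containing pargyline and 0.1% ascorbic acid. Unlabelled prazosin defined nonspecific binding. GF/B filtration, scintillation counting.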

[6] = target: T6, Alpha-1D adrenergic receptor (Homo sapiens, UniProt P25100); assay: Displacement of [3H]prazosin from human cloned alpha1D adrenoceptor expressed in CHO cell membranes after 30 mins by liquid scintillation counter
T6 sequence (P25100 whole entry): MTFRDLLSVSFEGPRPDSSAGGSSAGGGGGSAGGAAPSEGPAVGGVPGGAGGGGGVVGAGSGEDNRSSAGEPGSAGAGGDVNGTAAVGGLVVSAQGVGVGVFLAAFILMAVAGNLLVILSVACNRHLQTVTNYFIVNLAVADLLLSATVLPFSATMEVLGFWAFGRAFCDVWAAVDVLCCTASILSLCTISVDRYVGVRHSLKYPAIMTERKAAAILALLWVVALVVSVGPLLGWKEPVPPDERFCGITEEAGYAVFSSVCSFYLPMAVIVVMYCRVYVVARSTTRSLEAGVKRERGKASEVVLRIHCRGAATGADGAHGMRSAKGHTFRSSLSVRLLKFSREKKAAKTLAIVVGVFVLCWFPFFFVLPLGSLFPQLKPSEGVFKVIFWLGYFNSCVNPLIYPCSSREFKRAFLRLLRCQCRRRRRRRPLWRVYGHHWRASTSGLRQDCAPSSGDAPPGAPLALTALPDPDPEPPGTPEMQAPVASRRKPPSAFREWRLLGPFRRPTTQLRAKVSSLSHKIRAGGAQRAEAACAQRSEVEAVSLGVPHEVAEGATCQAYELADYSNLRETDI

SMILES	inhibition [1] [%]	pA2 [2]	Ki [3] [nM]	Ki [4] [nM]	Ki [5] [nM]	Ki [6] [nM]
COc1cccc(OC)c1OCCNC[C@H]1COc2ccccc2O1.Cl	84	6.92	–	–	–	–
COc1cccc(OC)c1OCCNC[C@@H]1COc2cccc(OC)c2O1	–	–	79.4	12.9	16.6	16.6
COc1cccc(OC)c1OCCNC[C@@H]1COc2c(OC)cccc2O1	–	–	646	123	813	263

Results, then the compound that gave them:

inhibition [1] [%]	pA2 [2]	Ki [3] [nM]	Ki [4] [nM]	Ki [5] [nM]	Ki [6] [nM]	SMILES
–	–	33.9	17.4	5.62	3.98	COc1cccc(OC)c1OCCNC[C@@H]1COc2cccc(Cl)c2O1
–	–	398	17.4	66.1	324	COc1cccc(OC)c1OCCNC[C@@H]1COc2cccc(O)c2O1
–	–	102	31.6	18.2	7.41	COc1cccc(OC)c1OCCNC[C@@H]1COc2cccc(F)c2O1
